Measured values taken from ChEMBL document CHEMBL3352314, “Synthesis and antiproliferative activity of 8-hydroxyquinoline derivatives containing a 1,2,3-triazole moiety” (Eur J Med Chem, 2014).
Converted amounts (≈) assume the structure as drawn.

Columns and labels:
[1] = Antiproliferative activity against human OVCAR3 cells assessed as growth inhibition after 48 hrs by sulforhodamine B assay; type: functional; conditions: OVCAR-3, 48 h
Summary of the method: (§1)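 Cells in RPMI with penicillin:streptomycin added, exposed 48 h at 37 °C, 5% CO2 to 0.25, 2.5, 25 and 250 µg/mL compound in DMSO/RPMI (0.1% v/v). Doxorubicin (0.025–25 µg/mL) served as positive control. Cells were then fixed with 50% TCA and stained with sulforhodamine B, with protein read at 540 nm. Growth = 100×(T−T0)/(C−T0), using T0 and 48 h readings. GI50 was obtained by non-linear regression. Done in triplicate.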

[2] = Antiproliferative activity against human HaCaT cells assessed as growth inhibition after 48 hrs by sulforhodamine B assay; type: cell-based; summary of the method: as §1
U-251 = test: Antiproliferative activity against human U251 cells assessed as growth inhibition after 48 hrs by sulforhodamine B assay; type: functional; conditions: U-251, 48 h; summary of the method: as §1
NCI-H460 [3] = test: Selectivity index, ratio of GI50 for human HaCaT cells to GI50 for human NCI-H460 cells; type: functional
HaCaT [4] = test: Selectivity index, ratio of GI50 for human HaCaT cells to GI50 for human MCF7 cells; type: functional
MCF7 = test: Antiproliferative activity against human MCF7 cells assessed as growth inhibition after 48 hrs by sulforhodamine B assay; type: functional; conditions: MCF7, 48 h; summary of the method: as §1
HaCaT [5] = test: Selectivity index, ratio of GI50 for human HaCaT cells to GI50 for human 786-0 cells; type: functional
HaCaT [6] = test: Selectivity index, ratio of GI50 for human HaCaT cells to GI50 for human PC3 cells; type: functional
HaCaT [7] = test: Selectivity index, ratio of GI50 for human HaCaT cells to GI50 for human OVCAR3 cells; type: functional
NCI-H460 [8] = test: Antiproliferative activity against human NCI-H460 cells assessed as growth inhibition after 48 hrs by sulforhodamine B assay; type: functional; conditions: NCI-H460, 48 h; summary of the method: as §1
[9] = Antiproliferative activity against human PC3 cells assessed as growth inhibition after 48 hrs by sulforhodamine B assay; type: functional; conditions: PC-3, 48 h; summary of the method: as §1
NCI/ADR-RES = test: Antiproliferative activity against human NCI/ADR-RES cells assessed as growth inhibition after 48 hrs by sulforhodamine B assay; type: functional; summary of the method: as §1
786-0 = test: Antiproliferative activity against human 786-0 cells assessed as growth inhibition after 48 hrs by sulforhodamine B assay; type: functional; conditions: 786-0, 48 h; summary of the method: as §1
HaCaT [10] = test: Selectivity index, ratio of GI50 for human HaCaT cells to GI50 for human NCI/ADR-RES cells; type: functional
HaCaT [11] = test: Selectivity index, ratio of GI50 for human HaCaT cells to GI50 for human U251 cells; type: functional

Compound | GI50 (U-251) | GI50 (MCF7) | GI50 (NCI-H460 [8]) | GI50 (786-0) | GI50 [1] | GI50 at 48 h [2] | RatioGI50 (NCI-H460 [3]) | RatioGI50 (HaCaT [4]) | RatioGI50 (HaCaT [5]) | RatioGI50 (HaCaT [6]) | RatioGI50 (HaCaT [7]) | GI50 [9] | GI50 (NCI/ADR-RES) | RatioGI50 (HaCaT [10]) | RatioGI50 (HaCaT [11])
Ic1ccc(Cn2cc(CCCOc3cccc4cccnc34)nn2)cc1 | > 250 µg/mL | 25 µg/mL (≈ 53.2 µM) | 24.6 µg/mL (≈ 52.3 µM) | 22.6 µg/mL (≈ 48.1 µM) | 24.7 µg/mL (≈ 52.5 µM) | > 250 µg/mL | >10.2 | >10 | >11.1 | >10.1 | >10.1 | 24.7 µg/mL (≈ 52.5 µM) | > 250 µg/mL | – | –
c1cncc(CCCn2cc(CCCOc3cccc4cccnc34)nn2)c1 | 25.1 µg/mL (≈ 67.2 µM) | 27.8 µg/mL (≈ 74.4 µM) | 44.3 µg/mL (≈ 119 µM) | 69.4 µg/mL (≈ 186 µM) | 39.1 µg/mL (≈ 105 µM) | 25 µg/mL (≈ 66.9 µM) | 0.6 | 0.9 | 0.4 | 0.9 | 0.6 | 26.7 µg/mL (≈ 71.5 µM) | 12.5 µg/mL (≈ 33.5 µM) | 2 | 1
Fc1ccc(Cn2cc(CCCOc3cccc4cccnc34)nn2)cc1F | 18.2 µg/mL (≈ 47.8 µM) | 21.3 µg/mL (≈ 56 µM) | 23.7 µg/mL (≈ 62.3 µM) | 8.5 µg/mL (≈ 22.3 µM) | 63.5 µg/mL (≈ 167 µM) | 41.7 µg/mL (≈ 110 µM) | 1.8 | 1.9 | 4.9 | 6.3 | 0.7 | 6.6 µg/mL (≈ 17.4 µM) | 42.1 µg/mL (≈ 111 µM) | 1 | 2.3
FC(F)(F)Oc1ccc(Cn2cc(CCCOc3cccc4cccnc34)nn2)cc1 | 9.8 µg/mL (≈ 22.9 µM) | 3.1 µg/mL (≈ 7.24 µM) | 10.4 µg/mL (≈ 24.3 µM) | 7.9 µg/mL (≈ 18.4 µM) | 24.5 µg/mL (≈ 57.2 µM) | 4 µg/mL (≈ 9.34 µM) | 0.4 | 1.3 | 0.5 | 0.8 | 0.2 | 5 µg/mL (≈ 11.7 µM) | 5.5 µg/mL (≈ 12.8 µM) | 0.7 | 0.4
CC1(C)O[C@H]2[C@@H](O1)[C@@H](Cn1cc(CCCOc3cccc4cccnc34)nn1)O[C@@H]1OC(C)(C)O[C@@H]12 | 24.3 µg/mL (≈ 48.9 µM) | 2.6 µg/mL (≈ 5.24 µM) | 30.1 µg/mL (≈ 60.6 µM) | 30.8 µg/mL (≈ 62 µM) | < 0.25 µg/mL | 29.4 µg/mL (≈ 59.2 µM) | 1 | 11.3 | 0.9 | 1.8 | >117.6 | 16.2 µg/mL (≈ 32.6 µM) | 28.6 µg/mL (≈ 57.6 µM) | 1 | 1.2
O=C(Cn1cc(CCCOc2cccc3cccnc23)nn1)OCc1ccc(F)c(F)c1 | 26.5 µg/mL (≈ 60.4 µM) | 27.2 µg/mL (≈ 62 µM) | 29.2 µg/mL (≈ 66.6 µM) | 26.1 µg/mL (≈ 59.5 µM) | 15.1 µg/mL (≈ 34.4 µM) | 21.4 µg/mL (≈ 48.8 µM) | 0.7 | 0.8 | 0.8 | 7.4 | 1.4 | 2.9 µg/mL (≈ 6.61 µM) | 4.9 µg/mL (≈ 11.2 µM) | 4.4 | 0.8
Fc1ccc(Cn2cc(CCCOc3cccc4cccnc34)nn2)cc1 | 20.7 µg/mL (≈ 57.1 µM) | 11.7 µg/mL (≈ 32.3 µM) | 34.4 µg/mL (≈ 94.9 µM) | 195 µg/mL (≈ 538 µM) | 23.1 µg/mL (≈ 63.7 µM) | 115 µg/mL (≈ 318 µM) | 3.3 | 9.8 | 0.6 | 5.7 | 5 | 20.1 µg/mL (≈ 55.5 µM) | 49.4 µg/mL (≈ 136 µM) | 2.3 | 5.6
c1ccc(Cn2cc(CCCOc3cccc4cccnc34)nn2)cc1 | 25.2 µg/mL (≈ 73.2 µM) | 12.7 µg/mL (≈ 36.9 µM) | 28.6 µg/mL (≈ 83 µM) | 25 µg/mL (≈ 72.6 µM) | 24.3 µg/mL (≈ 70.6 µM) | 12.7 µg/mL (≈ 36.9 µM) | 0.4 | 1 | 0.5 | 0.8 | 0.5 | 16.8 µg/mL (≈ 48.8 µM) | 10.4 µg/mL (≈ 30.2 µM) | 1.2 | 0.5

Stronger by GI50 (U-251), values ahead:

GI50 (U-251) | GI50 (MCF7) | GI50 (NCI-H460 [8]) | GI50 (786-0) | Compound | GI50 [1] | GI50 at 48 h [2] | RatioGI50 (NCI-H460 [3]) | RatioGI50 (HaCaT [4]) | RatioGI50 (HaCaT [5]) | RatioGI50 (HaCaT [6]) | RatioGI50 (HaCaT [7]) | GI50 [9] | GI50 (NCI/ADR-RES) | RatioGI50 (HaCaT [10]) | RatioGI50 (HaCaT [11])
8.7 µg/mL (≈ 19 µM) | 9.6 µg/mL (≈ 21 µM) | 7.9 µg/mL (≈ 17.3 µM) | > 250 µg/mL | Clc1ccc(Br)cc1Cn1cc(CCCOc2cccc3cccnc23)nn1 | 8 µg/mL (≈ 17.5 µM) | 4.9 µg/mL (≈ 10.7 µM) | 0.6 | 0.5 | – | 0.6 | 0.6 | 8.2 µg/mL (≈ 17.9 µM) | 2.5 µg/mL (≈ 5.46 µM) | 2 | 0.6
8.4 µg/mL (≈ 19.8 µM) | 28 µg/mL (≈ 66.1 µM) | 11.7 µg/mL (≈ 27.6 µM) | 25.9 µg/mL (≈ 61.2 µM) | Brc1ccc(Cn2cc(CCCOc3cccc4cccnc34)nn2)cc1 | 27.2 µg/mL (≈ 64.3 µM) | 29.2 µg/mL (≈ 69 µM) | 2.5 | 1 | 1.1 | 3.5 | 1.1 | 8.4 µg/mL (≈ 19.8 µM) | 25.8 µg/mL (≈ 60.9 µM) | 1.1 | 3.5
3.4 µg/mL (≈ 8.97 µM) | 6.2 µg/mL (≈ 16.4 µM) | 11.2 µg/mL (≈ 29.6 µM) | 2.8 µg/mL (≈ 7.39 µM) | Clc1ccc(Cn2cc(CCCOc3cccc4cccnc34)nn2)cc1 | 8.1 µg/mL (≈ 21.4 µM) | 4.2 µg/mL (≈ 11.1 µM) | 0.4 | 0.7 | 1.5 | 1.2 | 0.5 | 3.6 µg/mL (≈ 9.5 µM) | 11.6 µg/mL (≈ 30.6 µM) | 0.4 | 1.2
3.1 µg/mL (≈ 6.92 µM) | 2.9 µg/mL (≈ 6.48 µM) | 7.4 µg/mL (≈ 16.5 µM) | 5.6 µg/mL (≈ 12.5 µM) | Clc1cc(Cl)c(Cn2cc(CCCOc3cccc4cccnc34)nn2)c(Cl)c1 | 11.4 µg/mL (≈ 25.5 µM) | 5.3 µg/mL (≈ 11.8 µM) | 0.7 | 1.8 | 0.9 | 1.9 | 0.5 | 2.8 µg/mL (≈ 6.25 µM) | 2.8 µg/mL (≈ 6.25 µM) | 1.9 | 1.7
0.039 µg/mL (≈ 0.0718 µM) | 0.038 µg/mL (≈ 0.0699 µM) | < 0.025 µg/mL | 0.15 µg/mL (≈ 0.276 µM) | COc1cccc2c1C(=O)c1c(O)c3c(c(O)c1C2=O)C[C@@](O)(C(=O)CO)C[C@@H]3O[C@H]1C[C@H](N)[C@H](O)[C@H](C)O1 [DOXORUBICIN] | 0.43 µg/mL (≈ 0.791 µM) | 0.11 µg/mL (≈ 0.202 µM) | – | – | – | – | – | 3.8 µg/mL (≈ 6.99 µM) | 0.54 µg/mL (≈ 0.994 µM) | – | –
